Rows were chosen to be rich in hits. Some 3.7% of all compounds tested hit in one or more screens of this group.
KCNQ1 act: potentiates or activates the human KCNQ1 potassium channel; CHO-K1 KCNQ1, thallium flux FluxOR fluorescence; active compounds read high; B-score at 10 µM; 0.35% of 310,000 active; P51787;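 active means fluorescence ratio B-score, a plate-corrected score, at least three library SD, with initial intensity B-score within 5 SD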
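Medium – assay buffer, equal DMSO in all wells · Material – CHO-K1 cell line with stable KCNQ1 potassium channel expression · Signal – kinetic FluxOR thallium fluorescence, 10-s 1-Hz baseline, 110-s post-stimulus read · Compound – single concentration per compound, DMSO matched to controls · Schedule – 37 °C overnight plating, 90-min dark dye load, 20-min compound pretreatment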
Kir21 block: inhibitors of mouse Kir2.1 inward-rectifier potassium channel; HEK293-Kir2.1, FluxOR thallium flux fluorescence; active compounds read low; B-score at 10 µM; 0.85% of 310,000 active; AID 1672;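 active means fluorescence ratio B-score at or below minus 3 SD of library scores, with starting-brightness B-score within 2 SD, cut at about -4.2 in these data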;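 further: channel flux triggered by added potassium and thallium sulfate stimulus; B-score of peak minus minimum fluorescence over baseline after thallium stimulus; more negative B-score means stronger Kir2.1 block with less thallium influx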
KCNQ1 inh: human KCNQ1 channel inhibition | P51787 | CHO-K1 KCNQ1, FluxOR thallium flux fluorescence; active compounds read high | B-score at 10 µM | 1.3% of 310,000 active;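 active means compounds whose thallium flux B-score, printed positive for inhibition, exceeds three library SD while starting fluorescence stays within three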;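 further: channel opened by potassium depolarization with thallium stimulus after 20 min compound exposure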
KCNK9 inh: human KCNK9 channel inhibition; HEK293 KCNK9, FluxOR thallium flux fluorescence; active compounds read low; B-score at 10 µM; 1.2% of 310,000 active;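 active means ratio B-score over 3 SD below the library mean, with starting fluorescence within 5 SD of its mean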;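 further: negative B-score means less thallium flux so channel inhibition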
hERG protect: hERG (human) protection from proarrhythmic block | Q12809 | CHO-hERG, FluxOR thallium flux, dofetilide IC70 present | activation (rescue from dofetilide block), less the hit threshold, % at 10 µM | 0.51% of 310,000 active | AID 1511;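 active means activation above the mean of controls blocked by dofetilide plus 5 SD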;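 further: thallium influx through hERG after potassium depolarization seen as dye fluorescence rise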
KCNK3 block: human KCNK3 channel inhibition, primary screen. 0.84% of 340,000 active. CHO-KCNK3 thallium flux, FluxOR fluorescence; active compounds read low. O14649. AID 602410. B-score at 10 µM;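 active means B-score under library mean minus 4 SD, starting fluorescence ratio at most library mean plus 5 SD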;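 further: more negative B-score means stronger inhibition of thallium flux through KCNK3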
KCNQ1 block val: reconfirmed blocker of the human KCNQ1 potassium channel; inhibition, % at 10 µM; KCNQ1 cell line, FluxOR thallium flux fluorescence; shares compounds with KCNQ1 inh; 93% of 1,600 active;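 active means primary screen active, with duplicate mean exceeding buffer control mean plus 3 SD of buffer wells, cut at about 28% in these data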;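 further: 0% = buffer control ratio and 100% = XE991 inhibitor control ratio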
CHO Tl flux: counter-screen for KCNQ1 inhibitors: effect in parental CHO cells | parental CHO-K1, FluxOR thallium flux fluorescence ratio; active compounds read low; zero means no signal rise above baseline | fluorescence ratio (Tl flux) at 10 µM | 21% of 1,600 active | shares compounds with KCNQ1 inh;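 active means mean of duplicate thallium-flux fluorescence ratios in parental host cells more than 5 SD below the buffer control mean, cut at about 0.38 in these data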;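 further: ratio is peak minus minimum fluorescence divided by baseline fluorescence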
KCNQ1 APC inh: confirmation of human KCNQ1 potassium channel inhibitors by electrophysiology; shares compounds with KCNQ1 inh; KCNQ1-CHO cells, automated patch clamp current; calls only at 10 µM; 20% of 490 active; AID 624120;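 active means KCNQ1 current drop exceeding 3 SD of negative control wells, seen in both duplicate runs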;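 further: steady state current during a 2 s step from -80 to +40 mV; negative values mean current inhibition and positive values mean potentiation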
KCNQ2 inh: KCNQ1 inhibitor that also blocks rat KCNQ2 channel. KCNQ2 cells, FluxOR thallium flux fluorescence. inhibition, % at 10 µM. shares compounds with KCNQ1 inh. 71% of 1,600 active;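 active means mean percent inhibition of the KCNQ2 thallium signal more than 5 SD above the buffer-only control wells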;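 further: KCNQ2 expressed in CHO cells; 0% = buffer control wells and 100% = XE-991 inhibitor control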
KCNQ1-KCNE1 inh: human KCNQ1/KCNE1 inhibition in KCNQ1 specificity screen; shares compounds with KCNQ1 inh; KCNQ1/KCNE1 cells, FluxOR thallium flux fluorescence; inhibition, % at 10 µM; 77% of 1,600 active;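 active means mean percent inhibition of duplicate wells above the buffer-only control mean plus 3 SD of those controls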;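 further: 0% = buffer only wells and 100% = XE-991 inhibitor control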
Target sequence (P51787 whole entry, looked up): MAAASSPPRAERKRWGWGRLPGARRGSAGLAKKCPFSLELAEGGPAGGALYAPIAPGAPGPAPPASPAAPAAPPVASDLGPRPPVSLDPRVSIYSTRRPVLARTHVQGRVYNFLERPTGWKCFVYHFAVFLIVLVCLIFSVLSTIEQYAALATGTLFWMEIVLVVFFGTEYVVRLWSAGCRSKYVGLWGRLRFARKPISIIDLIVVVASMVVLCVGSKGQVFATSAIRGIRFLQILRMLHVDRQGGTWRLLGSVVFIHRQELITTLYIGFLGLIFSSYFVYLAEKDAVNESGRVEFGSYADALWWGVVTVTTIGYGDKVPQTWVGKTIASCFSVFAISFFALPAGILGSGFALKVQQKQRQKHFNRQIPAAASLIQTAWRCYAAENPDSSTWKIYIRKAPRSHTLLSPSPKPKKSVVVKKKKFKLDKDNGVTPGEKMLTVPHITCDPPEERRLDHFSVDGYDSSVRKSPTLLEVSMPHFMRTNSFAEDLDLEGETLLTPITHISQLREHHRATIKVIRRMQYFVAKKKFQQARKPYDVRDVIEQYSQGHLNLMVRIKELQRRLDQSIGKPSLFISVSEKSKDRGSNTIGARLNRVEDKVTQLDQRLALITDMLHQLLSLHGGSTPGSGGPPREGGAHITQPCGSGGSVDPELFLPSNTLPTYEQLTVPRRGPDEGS
* = called active by the depositor.

`CCOc1ccccc1NC(=O)NNC(=O)c1ccc2ccccc2c1` gave KCNQ1 act inactive, Kir21 block -0.31, KCNQ1 inh inactive, KCNK9 inh inactive, hERG protect -6 and KCNK3 block inactive.
Cc1cc(Nc2ccccc2)nc2cc(O)ccc12 was read as KCNQ1 act inactive, Kir21 block -5.2*, KCNQ1 inh 7*, KCNK9 inh inactive, hERG protect -19, KCNK3 block inactive, KCNQ1 block val 40*, CHO Tl flux 0.47, KCNQ2 inh inactive and KCNQ1-KCNE1 inh inactive.
Screening Nc1ccc2nc3c(=O)n(C4CCCCC4)c(=O)[nH]c3nc2c1 returned KCNQ1 act inactive, Kir21 block -15, KCNQ1 inh 24*, KCNK9 inh inactive, hERG protect -50, KCNK3 block inactive, KCNQ1 block val active, CHO Tl flux 0.1*, KCNQ2 inh inactive and KCNQ1-KCNE1 inh inactive.
For Cn1ncc2c(N3CCN(c4ccc(Cl)c(Cl)c4)CC3)ncnc21 the results were KCNQ1 act inactive, Kir21 block 0.15, KCNQ1 inh 10*, KCNK9 inh inactive, hERG protect -16, KCNK3 block inactive, KCNQ1 block val 103*, CHO Tl flux 0.48, KCNQ1 APC inh inactive, KCNQ2 inh inactive and KCNQ1-KCNE1 inh 61%*.
`c1ccc(COc2cccc(CN3CCc4ccccc4C3)c2)cc1` gave KCNQ1 act inactive, Kir21 block 0.53, KCNQ1 inh inactive, KCNK9 inh inactive, hERG protect -4 and KCNK3 block inactive.
CCc1cc(C(c2ccc(F)cc2)N2CCOCC2)c(NC(=O)c2ccccc2)s1 (stereo not drawn) was read as KCNQ1 act inactive, Kir21 block 1.2, KCNQ1 inh 10*, KCNK9 inh inactive, hERG protect -7, KCNK3 block inactive, KCNQ1 block val 100*, CHO Tl flux 0.37*, KCNQ2 inh 99%* and KCNQ1-KCNE1 inh 154%*.
`COc1ccc(-c2csc(NC(=O)CSc3nc(SC)ns3)n2)cc1` gave KCNQ1 act inactive, Kir21 block -1.3, KCNQ1 inh 9*, KCNK9 inh inactive, hERG protect -19, KCNK3 block inactive, KCNQ1 block val 114*, CHO Tl flux 0.43, KCNQ1 APC inh inactive, KCNQ2 inh 66%* and KCNQ1-KCNE1 inh 116%*.
Cc1ccc(C(=O)NC(=S)Nc2ccc(CN3CCCCC3)cc2)c(C)c1 was read as KCNQ1 act inactive, Kir21 block -2.5, KCNQ1 inh 6*, KCNK9 inh inactive, hERG protect -14, KCNK3 block inactive, KCNQ1 block val 58*, CHO Tl flux 0.49, KCNQ2 inh 67%* and KCNQ1-KCNE1 inh 63%*.
Screening CN(C)C1=NC[C@H](Cc2ccccc2)N1CC1CCC(C(C)(C)C)CC1 (stereo partly drawn) returned KCNQ1 act inactive, Kir21 block -2, KCNQ1 inh 7*, KCNK9 inh inactive, hERG protect -7, KCNK3 block inactive, KCNQ1 block val 98*, CHO Tl flux 0.43, KCNQ2 inh 111%* and KCNQ1-KCNE1 inh 70%*.
Screening CCOc1cccc2sc(N3CCN(C(=O)c4ccc5ncsc5c4)CC3)nc12 returned KCNQ1 act inactive, Kir21 block -0.12, KCNQ1 inh inactive, KCNK9 inh inactive, hERG protect -15 and KCNK3 block inactive.
Screening O=C(Nc1nccs1)c1cc(-c2ccco2)nc2ccccc12 returned KCNQ1 act inactive, Kir21 block 1.7, KCNQ1 inh inactive, KCNK9 inh inactive, hERG protect -21 and KCNK3 block inactive.
For Cc1ccc(S(=O)(=O)N2CCN=C2SCc2ccccc2)cc1 the results were KCNQ1 act inactive, Kir21 block -2, KCNQ1 inh inactive, KCNK9 inh inactive, hERG protect -5 and KCNK3 block inactive.
For Cc1cccc(NS(=O)(=O)c2ccc(C3CCCCC3)cc2)c1 the results were KCNQ1 act inactive, Kir21 block 0.01, KCNQ1 inh 7*, KCNK9 inh inactive, hERG protect -8, KCNK3 block inactive, KCNQ1 block val 0, CHO Tl flux 0.61, KCNQ2 inh inactive and KCNQ1-KCNE1 inh inactive.
Screening Cc1c(O)c(=O)ccn1C returned KCNQ1 act inactive, Kir21 block 0.15, KCNQ1 inh inactive, KCNK9 inh inactive, hERG protect -4 and KCNK3 block inactive.
Screening N#Cc1ccc(NC(=O)Nc2cccc(C#N)c2)cc1 returned KCNQ1 act inactive, Kir21 block 0.08, KCNQ1 inh 7*, KCNK9 inh inactive, hERG protect -26, KCNK3 block inactive, KCNQ1 block val 49*, CHO Tl flux 0.49, KCNQ2 inh inactive and KCNQ1-KCNE1 inh inactive.
Cn1ccnc1SCC(=O)c1cccc(C(F)(F)F)c1 was read as KCNQ1 act inactive, Kir21 block 1.5, KCNQ1 inh inactive, KCNK9 inh inactive, hERG protect -12 and KCNK3 block inactive.
Screening CCn1ccnc1CN(C)Cc1nc(-c2ccc(C(=O)OC)cc2)no1 returned KCNQ1 act inactive, Kir21 block 0.5, KCNQ1 inh inactive, KCNK9 inh inactive, hERG protect -10 and KCNK3 block inactive.
For CC(OC(=O)C1CCN(S(=O)(=O)c2ccc(Cl)cc2)CC1)C(=O)NC1CCCCC1C (stereo not drawn) the results were KCNQ1 act inactive, Kir21 block 2, KCNQ1 inh inactive, KCNK9 inh inactive, hERG protect -13 and KCNK3 block inactive.
For CC(NC(=O)C1CC1)C(c1cccs1)N1CCOCC1 (stereo not drawn) the results were KCNQ1 act inactive, Kir21 block 1.6, KCNQ1 inh inactive, KCNK9 inh inactive, hERG protect -7 and KCNK3 block inactive.

Bioassay records from PubChem BioAssay.
